According to ChEMBL document CHEMBL4513216, “Probing the Open Global Health Chemical Diversity Library for Multistage-Active Starting Points for Next-Generation Antimalarials” (ACS Infect Dis, 2020):

test: Toxicity liver stage against HepG2, at 10uM; assay type: cell-based; design: test concentration 10 uM, cell line HepG2-A16-CD81EGFP; conditions: human, HepG2-A16-CD81EGFP cells; read-out: INHIBITION
How it was run: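 Uninfected HepG2-A16-CD81EGFP cells, 3 × 10^3 per well, 1536-well, plated on prespotted compound at 10 μM final, parasite-free screening media added to match infected plates; puromycin 10 μM positive, DMSO 0.5% negative; run in parallel with 48 h PbLuc assay at 37 °C, 5% CO2; viability by CellTiter-Glo luminescence, normalized to controls.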

SMILES | cytotoxicity at 10 µM
COc1cc(NC(=O)N2CCCC2c2ccco2)cc(OC)c1 (configuration not stated) | 4.65%
COc1ccc2c(ccn2CCC(=O)N[C@H](C(=O)O)C(C)C)c1 | 5.98%
COC(=O)CNC(=O)c1nc(Br)sc1C(C)C | -172%
COc1ccc(C)cc1NC(=O)Nc1cnc(N2CCCC2)nc1 | 6.62%
O=C(c1ccccn1)N1CCC(S(=O)(=O)c2ccccc2)C1 (configuration not stated) | 3.26%
CN(C)C(=O)N1CC2(CCOCC2)c2cc(NC(=O)CCO)ccc21 | -6.13%
C[C@@H]1C[C@H]2CN(C(=O)c3cccc4c3OCCO4)C[C@H]2O1 | -0.726%
Cc1noc(C)c1CN1CC[C@H]2OCC[C@@H](C(=O)N3CCCO3)[C@H]2C1 | 2%
Cc1csc([C@H]2C[C@@H]3CCN(C(=O)c4cnccn4)C[C@H]3O2)n1 | 1.07%
Cc1cccc(C)c1-n1nnnc1C1(NCc2ccco2)CCCC1 | 12.9%
O=C(O)c1cnc(N2CCCC2)nc1COc1ccc(F)cc1 | -1.14%
Cc1csc(C(Cc2cccs2)NCc2cc3c(cc2C)OCO3)n1 (configuration not stated) | -8.9%
CN(C)C(=O)C1(C)CN(Cc2cn(C)c3ccccc23)CCO1 (configuration not stated) | 1.78%
Cc1cccnc1CN1CCCCC1c1ccn2ccnc2n1 (configuration not stated) | 0.498%
CCc1nccn1-c1cncc(C2CCCN2Cc2ccccc2)n1 (configuration not stated) | -1.17%
CCCn1cc(CN2CCC(c3[nH]ncc3S(C)(=O)=O)C2)cn1 (configuration not stated) | 4.27%
c1ccc(-c2nc(CCNCc3cccnc3)co2)cc1 | -5.35%
CC(C)(C)c1cc(NC(=O)NCCc2nnc3n2CCC3)c(C#N)s1 | 14.1%
CC(=O)N1CCN(c2ccccc2CNc2cc(F)cc(F)c2)CC1 | 3.7%
CN(c1ncccc1C#N)C1CCN(CCc2ccncc2)CC1 | 28.7%
CNC(=O)c1ccc(CN2CCN(C3=NCC(C)(C)S3)CC2)cc1 | 14.3%

SMILES | cytotoxicity at 10 µM
Cc1oc(-c2ccco2)nc1CN1CCc2cncnc2C1 | 2.44%
Cc1c(Br)cccc1CSc1nnc(CO)n1C | -40.5%
CN(CCN1CCN(c2ccccc2)CC1)C(=O)Nc1ccccn1 | 6.37%
CCn1cc(CN2CCCN(C(=O)C3(C#N)CCCCC3)CC2)cn1 | -53.5%
N#CC1(NC(=O)c2cc(Cl)ccc2OC(F)F)CCOCC1 | 7.48%
CNS(=O)(=O)Cc1cccc(CNc2ccc(Cl)cn2)c1 | -5.71%
O=C1C(N2CCOC3(CCCC3)C2)CCN1C1CC1 (configuration not stated) | 9.4%
N#Cc1ccc(N2CCC(OCCc3ccccc3)CC2)nc1 | -9.67%
COCCNS(=O)(=O)c1ccc(Cl)c(C(=O)N(C)Cc2ccsc2)c1 | -1.39%
Cc1cc(C)n(-c2cncc(NCCNC(=O)C3CCCC3)n2)n1 | 3.51%
FC(F)(F)C1CCCn2c(CNCc3ccco3)nnc21 (configuration not stated) | -9.5%
COCc1nc2n(n1)CCCC2Nc1nc(C(C)C)ns1 (configuration not stated) | 5.6%
Cc1nc(C2CCCN(C(=O)c3csc(C)n3)C2)no1 (configuration not stated) | 7.04%
Cc1ccc(CN(C(=O)NCCNC(=O)c2cccnc2)C(C)C)o1 | -6.06%
CCC(C)(C)NC(=O)CN(Cc1cccc(O)c1)C1CCC(O)CC1 (configuration not stated) | -2.22%
N#Cc1cc(Br)ccc1NC1CCN(CC(N)=O)CC1 | 5.23%
Cc1cnn(CC2CCCN2C(=O)c2sccc2C#N)c1 (configuration not stated) | 12.3%
CN1CCN(CC(=O)NCc2ccco2)Cc2ccccc21 | -3.81%
COc1ccc(OCCN(C)c2cc(C)nc(N)n2)cc1 | 49.5%
NC(=O)C(NC(=O)COC1CCCC1)c1ccccc1 (configuration not stated) | 3.25%
Cc1csc(N2CCN(Cc3nnsc3Cl)CC2C)n1 (configuration not stated) | -59.9%

SMILES | cytotoxicity at 10 µM
CNC(=O)CN(C)C(=O)c1cc(Cl)c(I)cc1OC | 13.8%
Cc1ccc(N(C)C2CCCN(C(=O)Nc3ccc(F)cc3F)C2)cc1 (configuration not stated) | -8.19%
CN(C)C(=O)c1ccc(CNc2c(Cl)cccc2C#N)cc1 | -50.6%
Cc1ccc(=O)n(CC(=O)N2CCCC(c3nc(C)c(C)s3)C2)n1 (configuration not stated) | -3.06%
CC(=O)N1CCO[C@@H]2CN(S(=O)(=O)c3ccc(F)cc3)CC[C@@H]2C1 | 13.7%
O=C(c1cnccn1)N1CCc2onc(CN3CCOCC3)c2C1 | 9.47%
Cn1c2c(ccc1=O)CC(NS(C)(=O)=O)CC2 (configuration not stated) | 3.99%
O=C1NCCN(CC2CC2)C12CCN(Cc1ccco1)CC2 | 2.55%
CNC(=O)Cc1cc2nccc(-c3c(OC)cccc3OC)n2n1 | -10.4%
CN(Cc1nncn1C)C(=O)c1cc(COc2ccccc2)[nH]n1 | 9.23%
Cc1nc2ccccn2c1CN1C[C@@H](CN(C)C)[C@@H](CO)C1 | 0.743%
CN1CCNC(=O)C1CC(=O)NCCc1cnn(-c2ccccc2)c1 (configuration not stated) | 2.53%
O=C(Cc1ccsc1)N1CCC(c2ccncc2)CC1 | 8.89%
CCCn1cnnc1CNC(=O)CC1C(=O)NCCN1C(C)C (configuration not stated) | 0.445%
CCc1nc(Cn2ccnc2-c2nccn2C)no1 | -42%
Cc1cc(-c2cc(S(=O)(=O)N3C[C@H](C4CC4)[C@@H](N)C3)c(C)s2)on1 | 3.37%
CCOCc1nc2c(c(N(C)Cc3snnc3C)n1)CCNCC2 | 10.7%
CCN(Cc1noc(CC(C)C)n1)Cc1cccc(F)c1O | -44%
COc1ccc(OC)c(-n2c(COC(C)C)n[nH]c2=O)c1 | 7.78%
O=C(COCC1CCCCO1)N1CCN(Cc2ccccc2F)C(=O)C1 (configuration not stated) | 3.15%
CC(C)N1CCOC(Cc2nn3c(Cc4ccccc4)nnc3s2)C1 (configuration not stated) | -6.53%

SMILES | cytotoxicity at 10 µM
COc1ccc(N2CCC(N(C)C(C)C(=O)N(C)C)CC2)cc1 (configuration not stated) | 11%
Cc1noc(C)c1S(=O)(=O)NC(=O)COc1ccc2c(c1)CCC2 | -3.07%
CCc1nccn1C1CCCN(C(=O)COCC(F)(F)F)C1 (configuration not stated) | -9.74%
Cc1ccc(C(=O)N2CCC(Oc3cccc(C)c3C)CC2)c(=O)[nH]1 | -6.48%
CC(C)NC(=O)CN1CCC(c2cccc(F)c2)C1 (configuration not stated) | 0.103%
COc1ccccc1CCN(C)C(=O)NC(C)c1nncn1C (configuration not stated) | -1.88%
O=C(c1csc(Br)c1)N1CCCC(n2ccnc2)C1 (configuration not stated) | 3.51%
CCc1ncc(CN(CCc2ccccc2)Cc2cccs2)cn1 | 2.44%
Cc1ccc([C@]2(O)CC[C@H]3CN(Cc4cc(C)c(O)c(C)c4)C[C@H]32)nc1 | -6.72%
c1csc(CN2CCn3c(Cn4cncn4)cnc3C2)n1 | -5.97%
Cc1nnc([C@@H]2C[C@H]3CN(C4CCC4)C[C@H]3O2)[nH]1 | 8.89%
O=C(c1cscn1)N1CCC2(CN(Cc3ccsc3)C2)C1 | 4.06%
Cn1cccc1C(=O)N1CCC2(CCCN2Cc2ccccc2)CC1 | 0.929%
CN1CC(=O)N(c2ccsc2)CC12CCN(C(=O)c1ccccc1)C2 (configuration not stated) | -0.516%
COc1ncccc1CN1CCC2(CCCN2S(C)(=O)=O)CC1 | 8.86%
O=C1[C@H]2CN(Cc3ccoc3)C[C@H]2CN1Cc1ccncc1 | -14.1%
Cc1noc(C)c1CN1CCn2cc(CNC(=O)C3CCC3)nc2C1 | 5.28%
CN(C)C(=O)CC1CC2(CCN(Cc3cccs3)CC2)c2ccccc21 (configuration not stated) | -3.87%
Cc1nc(COCC2CN(C(=O)N(C)C)Cc3nccn3C2)cs1 (configuration not stated) | 4.48%
